Laboratory results: ChEMBL document CHEMBL1141118, “Synthesis and SAR of 5-amino- and 5-(aminomethyl)benzofuran histamine H3 receptor antagonists with improved potency” (J Med Chem, 2005)
pKi: −log10 of the molar value.

What was measured:
[1] = molecular target: Histamine H3 receptor (Rattus norvegicus, UniProt Q9QYN8); test: In vitro binding affinity for rat histamine H3 receptor using [3H]N-alpha-methylhistamine
Outline: (§1)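 Radioligand binding used membranes from cells transfected with cloned human or rat H3 receptors.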

[2] = molecular target: Histamine H3 receptor (Homo sapiens, UniProt Q9Y5N1); test: In vitro binding affinity for human histamine H3 receptor using [3H]N-alpha-methylhistamine; outline: as §1
Chain of Histamine H3 receptor (Homo sapiens, UniProt Q9Y5N1) (Q9Y5N1 whole entry): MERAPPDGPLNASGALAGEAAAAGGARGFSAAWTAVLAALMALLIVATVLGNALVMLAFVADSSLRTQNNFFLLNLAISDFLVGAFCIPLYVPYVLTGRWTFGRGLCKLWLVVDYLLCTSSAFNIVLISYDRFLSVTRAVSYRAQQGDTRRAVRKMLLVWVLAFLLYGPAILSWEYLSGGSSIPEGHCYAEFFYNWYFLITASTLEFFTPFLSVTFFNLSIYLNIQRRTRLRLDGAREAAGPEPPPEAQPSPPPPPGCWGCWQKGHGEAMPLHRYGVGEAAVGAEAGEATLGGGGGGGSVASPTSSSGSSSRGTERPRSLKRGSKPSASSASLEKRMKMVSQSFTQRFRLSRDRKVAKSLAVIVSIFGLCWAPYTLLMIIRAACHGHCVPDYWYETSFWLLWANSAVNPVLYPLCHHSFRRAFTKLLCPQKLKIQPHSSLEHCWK

[3] = Area under plasma concentration curve of the compound upon i.v. dose of 1 mg/kg in rats; format: ADME, organism-based; parameters: dose 1 mg/kg, route intravenous; conditions: rat, in vivo, iv
[4] = Area under plasma concentration curve of the compound upon p.o. dose of 1 mg/kg in rats; format: ADME, organism-based; parameters: dose 1 mg/kg, route oral; conditions: rat, in vivo, po
[5] = Oral bioavailability in rat (dose 1 mg/kg); format: ADME, organism-based; conditions: in vivo
[6] = Plasma clearance upon i.v. dose of 1 mg/kg in rats; format: ADME, organism-based; parameters: dose 1 mg/kg, route intravenous; conditions: rat, iv
[7] = Terminal half life upon i.v. dose of 1 mg/kg in rats; format: ADME, organism-based; parameters: dose 1 mg/kg, route intravenous; conditions: rat, in vivo, iv
[8] = Maximum plasma concentration upon p.o. dose of 1 mg/kg in rats; format: ADME, organism-based; parameters: dose 1 mg/kg, route oral; conditions: rat, po
[9] = Terminal half life upon p.o. dose of 1 mg/kg in rats; format: ADME, organism-based; parameters: dose 1 mg/kg, route oral; conditions: rat, in vivo, po

Chain of Histamine H3 receptor (Rattus norvegicus, UniProt Q9QYN8) (Q9QYN8 whole entry): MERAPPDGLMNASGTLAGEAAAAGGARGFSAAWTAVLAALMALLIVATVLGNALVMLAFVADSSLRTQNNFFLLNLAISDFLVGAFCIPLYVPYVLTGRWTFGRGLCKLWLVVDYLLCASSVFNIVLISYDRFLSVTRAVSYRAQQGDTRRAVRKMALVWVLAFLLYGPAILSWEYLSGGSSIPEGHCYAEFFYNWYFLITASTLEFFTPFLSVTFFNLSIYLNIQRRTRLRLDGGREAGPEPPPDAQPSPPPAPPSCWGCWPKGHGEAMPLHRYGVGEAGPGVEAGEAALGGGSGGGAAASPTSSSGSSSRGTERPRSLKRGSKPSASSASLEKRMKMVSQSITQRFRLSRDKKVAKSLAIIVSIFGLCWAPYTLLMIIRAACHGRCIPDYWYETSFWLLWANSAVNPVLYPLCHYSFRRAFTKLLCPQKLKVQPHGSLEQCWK

SMILES | pKi [1] | pKi [2] | further results
C[C@@H]1CCCN1CCc1cc2cc(CNc3cnccn3)ccc2o1 | 9.10 | 9.54 | –
C[C@@H]1CCCN1CCc1cc2cc(CNc3ccc([N+](=O)[O-])cc3)ccc2o1 | 8.67 | 9.13 | –
C[C@@H]1CCCN1CCc1cc2cc(CNc3ccc([N+](=O)[O-])cn3)ccc2o1 | 8.92 | 9.52 | –
C[C@@H]1CCCN1CCc1cc2cc(CNc3ncc([N+](=O)[O-])cc3[N+](=O)[O-])ccc2o1 | 8.54 | 9.15 | –
C[C@@H]1CCCN1CCc1cc2cc(CNc3ncc([N+](=O)[O-])s3)ccc2o1 | 9.17 | 9.72 | –
C[C@@H]1CCCN1CCc1cc2cc(Nc3ccccc3[N+](=O)[O-])ccc2o1 | 9.06 | 9.66 | –
CCc1cnc(NCc2ccc3oc(CCN4CCC[C@H]4C)cc3c2)nc1 | 9.24 | 9.48 | AUC [3]: 210 ng·h/mL; AUC [4]: 18.9 ng·h/mL; bioavailability [5]: 9%; clearance [6]: 79.8 mL/min/kg; half-life [7]: 1.7 h; Cmax [8]: 7.1 ng/mL
C[C@@H]1CCCN1CCc1cc2cc(CNc3cncnc3)ccc2o1 | 8.60 | 9.16 | –
C[C@@H]1CCCN1CCc1cc2cc(CNc3cccc(C#N)c3)ccc2o1 | 8.93 | 9.40 | –
C[C@@H]1CCCN1CCc1cc2cc(CNc3ncccc3[N+](=O)[O-])ccc2o1 | 8.57 | 9.37 | –
C[C@@H]1CCCN1CCc1cc2cc(-c3ccc(C#N)cc3)ccc2o1 | – | – | AUC [3]: 667 ng·h/mL; AUC [4]: 426 ng·h/mL; bioavailability [5]: 61.8%; clearance [6]: 25.7 mL/min/kg; half-life [9]: 6.7 h; half-life [7]: 5.7 h; Cmax [8]: 39.6 ng/mL
C[C@@H]1CCCN1CCc1cc2cc(CNc3ncccn3)ccc2o1 | 8.49 | 9.08 | AUC [3]: 350 ng·h/mL; AUC [4]: 72.1 ng·h/mL; bioavailability [5]: 20.6%; clearance [6]: 47.7 mL/min/kg; half-life [9]: 1.7 h; half-life [7]: 1 h; Cmax [8]: 34.5 ng/mL
C[C@@H]1CCCN1CCc1cc2cc(CNc3ccc(Cl)nn3)ccc2o1 | 8.80 | 9.51 | –
C[C@@H]1CCCN1CCc1cc2cc(CNc3ncccc3C#N)ccc2o1 | 8.72 | 9.13 | –
C[C@@H]1CCCN1CCc1cc2cc(CNc3ncc(Br)cn3)ccc2o1 | 8.40 | 8.91 | –
C[C@@H]1CCCN1CCc1cc2cc(CNc3ccccc3[N+](=O)[O-])ccc2o1 | 9.06 | 9.51 | –
C[C@@H]1CCCN1CCc1cc2cc(CNc3nccnc3C#N)ccc2o1 | 8.40 | 8.98 | –
C[C@@H]1CCCN1CCc1cc2cc(CNc3cc(C#N)nc(C#N)c3)ccc2o1 | 9.40 | 9.89 | –

Further lines, with some results ahead:

pKi [1] | pKi [2] | SMILES | further results
8.87 | 9.57 | C[C@@H]1CCCN1CCc1cc2cc(Nc3ccc(C#N)cc3)ccc2o1 | –
8.70 | 9.51 | C[C@@H]1CCCN1CCc1cc2cc(Nc3ncccn3)ccc2o1 | –
7.75 | 8.53 | Cc1ccc(C#N)c(Nc2ccc3oc(CCN4CCC[C@H]4C)cc3c2)n1 | –
9.46 | 9.85 | C[C@@H]1CCCN1CCc1cc2cc(Nc3ncccc3[N+](=O)[O-])ccc2o1 | –
9.42 | 9.96 | C[C@@H]1CCCN1CCc1cc2cc(Nc3cnccn3)ccc2o1 | –
8.56 | 9.27 | C[C@@H]1CCCN1CCc1cc2cc(Nc3ccc(C(F)(F)F)cn3)ccc2o1 | –
9.96 | 10.30 | C[C@@H]1CCCN1CCc1cc2cc(Nc3ccc([N+](=O)[O-])cn3)ccc2o1 | –
8.63 | 9.13 | C[C@@H]1CCCN1CCc1cc2cc(CNc3ccc(C(=O)C(F)(F)F)cc3)ccc2o1 | –
8.83 | 9.54 | C[C@@H]1CCCN1CCc1cc2cc(Nc3cccc(C#N)c3)ccc2o1 | –
8.85 | 9.47 | C[C@@H]1CCCN1CCc1cc2cc(CNc3ccc(C#N)cn3)ccc2o1 | –
9.57 | 10.10 | C[C@@H]1CCCN1CCc1cc2cc(Nc3cncnc3)ccc2o1 | AUC [3]: 35.9 ng·h/mL; AUC [4]: 0 ng·h/mL; bioavailability [5]: 0%; clearance [6]: 475 mL/min/kg; half-life [7]: 0.3 h
8.60 | 9.21 | CCc1cnc(Nc2ccc3oc(CCN4CCC[C@H]4C)cc3c2)nc1 | AUC [3]: 355 ng·h/mL; AUC [4]: 103 ng·h/mL; bioavailability [5]: 29%; clearance [6]: 47 mL/min/kg; half-life [9]: 4.8 h; half-life [7]: 3.7 h; Cmax [8]: 16.2 ng/mL
